Test results from ChEMBL document CHEMBL4043303, “Development of Novel Melanocortin Receptor Agonists Based on the Cyclic Peptide Framework of Sunflower Trypsin Inhibitor-1” (J Med Chem, 2018).
Calls of active or inactive are those of the source. The calls are words filed in the database; no cut-off is given here. Where a SMILES comes first, the peptide text is derived from it. Bridges are numbered along the chain shown (N, C = ends). [ ]: non-standard residue; d: D form. NMeW = CN[C@@H](Cc1c[nH]c2ccccc12)C(=O)O

Tests used:
Bos taurus = organism: Bos taurus; test: Inhibition of bovine trypsin at 5 uM using Boc-QAR-pNA as substrate preincubated for 1 hr followed by substrate addition measured every 30 secs for 300 secs by […]
Melanocortin receptor 4 [1] = target: T1, Melanocortin receptor 4 (Homo sapiens, UniProt P32245); test: Agonist activity at human MC4R expressed in high doxycyclin-treated HEK293 cell membranes assessed as increase in cAMP production after 15 mins by HTRF method; format: functional, cell-based
T1 sequence (P32245 whole entry): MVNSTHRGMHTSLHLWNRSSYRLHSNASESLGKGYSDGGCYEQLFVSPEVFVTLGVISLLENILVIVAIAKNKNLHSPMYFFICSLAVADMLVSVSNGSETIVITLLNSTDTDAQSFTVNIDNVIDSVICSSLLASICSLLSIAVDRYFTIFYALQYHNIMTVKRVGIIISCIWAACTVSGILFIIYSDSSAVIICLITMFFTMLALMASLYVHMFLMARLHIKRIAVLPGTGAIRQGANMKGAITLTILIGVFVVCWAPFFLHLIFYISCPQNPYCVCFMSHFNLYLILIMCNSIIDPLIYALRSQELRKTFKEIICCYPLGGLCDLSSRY
Procedure, shortened: (§1)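 T-REx-293 cells stably expressing doxycycline-inducible human MC1R, MC3R or MC4R; expression induced 24 h with 0.1 ng/mL (low) or 10 ng/mL (high, MC4R only) doxycycline. 1000 cells/well in HBSS, 20 mM HEPES pH 7.4, 0.1% BSA, 1 mM IBMX; stimulated at 37 °C. Time-resolved FRET cAMP read-out normalized to NDP-α-MSH maximum.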

Melanocortin receptor 4 [2] = target: T1, Melanocortin receptor 4; test: Agonist activity at human MC4R expressed in low doxycyclin-treated HEK293 cell membranes assessed as increase in cAMP production after 45 mins by HTRF method; format: functional, cell-based; procedure, shortened: as §1
Melanocortin receptor 3 [3] = target: T2, Melanocortin receptor 3 (Homo sapiens, UniProt P41968); test: Agonist activity at human MC3R expressed in low doxycyclin-treated HEK293 cell membranes assessed as increase in cAMP production after 45 mins by HTRF method; format: functional, cell-based; parameters: concentration or dose not given beside the values; procedure, shortened: as §1
T2 sequence (P41968 whole entry, the tested form may be a part): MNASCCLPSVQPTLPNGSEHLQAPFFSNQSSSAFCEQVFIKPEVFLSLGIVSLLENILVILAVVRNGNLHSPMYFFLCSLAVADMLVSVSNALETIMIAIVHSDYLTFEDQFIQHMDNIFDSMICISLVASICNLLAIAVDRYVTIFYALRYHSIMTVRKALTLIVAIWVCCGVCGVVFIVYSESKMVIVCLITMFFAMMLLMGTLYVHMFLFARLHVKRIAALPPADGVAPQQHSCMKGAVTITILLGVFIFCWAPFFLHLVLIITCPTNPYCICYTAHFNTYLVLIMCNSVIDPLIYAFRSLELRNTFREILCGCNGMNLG

[4] = target: T3, Melanocyte-stimulating hormone receptor (Homo sapiens, UniProt Q01726); test: Displacement of [125I]-NDP-alpha-MSH from human MC1R LBD expressed in HEK293 cell membranes incubated for 16 to 23 hrs in dark by scintillation proximity assay; parameters: concentration or dose not given beside the values; details: for inhibition: concentration not given here
[5] = target: T3, Melanocyte-stimulating hormone receptor; test: Agonist activity at human MC1R expressed in low doxycyclin-treated HEK293 cell membranes assessed as increase in cAMP production after 45 mins by HTRF method; format: functional, cell-based
Melanocortin receptor 4 [6] = target: T1, Melanocortin receptor 4; test: Displacement of [125I]-NDP-alpha-MSH from human MC4R LBD expressed in HEK293 cell membranes incubated for 16 to 23 hrs in dark by scintillation proximity assay; parameters: concentration or dose not given beside the values; details: for inhibition: concentration not given here
Melanocortin receptor 5 = Melanocortin receptor 5 (Homo sapiens, UniProt P33032); test: Displacement of [125I]-NDP-alpha-MSH from human MC5R LBD expressed in HEK293 cell membranes incubated for 16 to 23 hrs in dark by scintillation proximity assay; parameters: concentration or dose not given beside the values; details: for inhibition: concentration not given here
Melanocortin receptor 5, sequence (P33032 whole entry, the tested form may be a part): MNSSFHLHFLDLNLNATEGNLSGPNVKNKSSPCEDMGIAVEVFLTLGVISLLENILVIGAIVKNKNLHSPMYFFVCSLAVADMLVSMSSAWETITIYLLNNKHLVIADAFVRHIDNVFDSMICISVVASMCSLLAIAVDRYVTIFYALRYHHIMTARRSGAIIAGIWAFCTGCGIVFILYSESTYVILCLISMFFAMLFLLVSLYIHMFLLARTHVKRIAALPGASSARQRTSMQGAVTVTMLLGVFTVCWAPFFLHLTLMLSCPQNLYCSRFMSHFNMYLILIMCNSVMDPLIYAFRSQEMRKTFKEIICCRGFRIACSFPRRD

Melanocortin receptor 3 [7] = target: T2, Melanocortin receptor 3; test: Displacement of [125I]-NDP-alpha-MSH from human MC3R LBD expressed in HEK293 cell membranes incubated for 16 to 23 hrs in dark by scintillation proximity assay; parameters: concentration or dose not given beside the values; details: for inhibition: concentration not given here
[8] = Solubility of the compound in water at 1 mM; format: physicochemical; details: buffer, 1000 µM
Melanocortin receptor 3 [9] = target: T2, Melanocortin receptor 3; test: Displacement of [125I]-NDP-alpha-MSH from human MC3R LBD expressed in HEK293 cell membranes up to 100 uM incubated for 16 to 23 hrs in dark by scintillation proximity assay
Melanocortin receptor 3 [10] = target: T2, Melanocortin receptor 3; test: Agonist activity at human MC3R expressed in low doxycyclin-treated HEK293 cell membranes assessed as increase in cAMP production up to 100 uM after 45 mins by HTRF method; format: functional, cell-based
Procedure, shortened: (§2)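 Stable T-REx-293 clones (Zeocin-selected, human receptor cDNA in pcDNA4/TO), receptor expression induced with 0.1 ng/mL doxycycline for 24 h. 1000 cells/well in HBSS with Ca2+/Mg2+, 20 mM HEPES pH 7.4, 0.1% BSA. Stimulation for 45 min at 37 °C with 1 mM IBMX. cAMP read by LANCE HTRF (665/615 nm).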

Melanocortin receptor 4 [11] = target: T1, Melanocortin receptor 4; test: Agonist activity at human MC4R expressed in low doxycyclin-treated HEK293 cell membranes assessed as increase in cAMP production up to 100 uM after 45 mins by HTRF method; format: functional, cell-based; procedure, shortened: as §2

SMILES	Activity (Melanocortin receptor 4 [1])	Activity (Melanocortin receptor 3 [3])	inhibition [4]	Activity [5]	inhibition (Melanocortin receptor 4 [6])	inhibition (Melanocortin receptor 5)	inhibition (Melanocortin receptor 3 [7])	solubility [8]	inhibition (Bos taurus)	Activity (Melanocortin receptor 4 [2])	also measured
CC[C@H](C)[C@@H]1NC(=O)[C@@H]2CCCN2C(=O)[C@@H]2CCCN2C(=O)[C@H]([C@@H](C)CC)NC(=O)[C@H](CO)NC(=O)[C@H](C)NC(=O)[C@H]([C@H](C)O)NC(=O)[C@@H]2CSSC[C@H](NC1=O)C(=O)N[C@@H](Cc1cnc[nH]1)C(=O)N[C@H](Cc1ccccc1)C(=O)N(C)[C@@H](CCCNC(=N)N)C(=O)N[C@@H](Cc1c[nH]c3ccccc13)C(=O)N[C@@H](CCCNC(=N)N)C(=O)N2	100%	100%	100%	100%	100%	100%	100%	–	Active	100%	–
CC[C@H](C)[C@@H]1NC(=O)[C@@H]2CCCN2C(=O)[C@@H]2CCCN2C(=O)[C@H]([C@@H](C)CC)NC(=O)[C@H](CO)NC(=O)[C@H](C)NC(=O)[C@H]([C@H](C)O)NC(=O)[C@@H]2CSSC[C@H](NC1=O)C(=O)N[C@@H](Cc1cnc[nH]1)C(=O)N[C@H](Cc1ccccc1)C(=O)N(C)[C@@H](CCCNC(=N)N)C(=O)N(C)[C@@H](Cc1c[nH]c3ccccc13)C(=O)N[C@@H](CCCNC(=N)N)C(=O)N2	100%	100%	100%	100%	100%	100%	100%	–	Active	100%	–
CC[C@H](C)[C@@H]1NC(=O)[C@@H]2CCCN2C(=O)[C@H](Cc2c[nH]c3ccccc23)NC(=O)[C@H](CCCNC(=N)N)NC(=O)[C@@H](Cc2ccccc2)NC(=O)[C@H](Cc2cnc[nH]2)N(C)C(=O)[C@H]([C@@H](C)O)NC(=O)[C@@H]2CSSC[C@H](NC1=O)C(=O)N[C@@H](Cc1ccccc1)C(=O)N1CCC[C@H]1C(=O)N[C@@H](CC(=O)O)C(=O)NCC(=O)N[C@@H](CCCNC(=N)N)C(=O)N2	100%	100%	100%	100%	100%	100%	100%	Soluble	–	100%	–
CC[C@H](C)[C@@H]1NC(=O)[C@@H]2CCCN2C(=O)[C@@H]2CCCN2C(=O)[C@H]([C@@H](C)CC)NC(=O)[C@H](CO)NC(=O)[C@H](C)NC(=O)[C@H]([C@H](C)O)NC(=O)[C@@H]2CSSC[C@H](NC1=O)C(=O)N[C@@H](Cc1cnc[nH]1)C(=O)N[C@H](Cc1ccccc1)C(=O)N[C@@H](CCCNC(=N)N)C(=O)N[C@@H](Cc1c[nH]c3ccccc13)C(=O)N[C@@H](CCCNC(=N)N)C(=O)N2	100%	100%	100%	100%	100%	100%	100%	–	Active	100%	–
CC[C@H](C)[C@@H]1NC(=O)[C@@H]2CCCN2C(=O)[C@H](Cc2c[nH]c3ccccc23)NC(=O)[C@H](CCCNC(=N)N)NC(=O)[C@@H](Cc2ccccc2)NC(=O)[C@H](Cc2cnc[nH]2)NC(=O)[C@H]([C@@H](C)O)NC(=O)[C@@H]2CSSC[C@H](NC1=O)C(=O)N[C@@H](Cc1ccccc1)C(=O)N1CCC[C@H]1C(=O)N[C@@H](CC(=O)O)C(=O)NCC(=O)N[C@@H](CCCNC(=N)N)C(=O)N2	100%	100%	100%	100%	100%	100%	100%	Soluble	–	100%	–
CC[C@H](C)[C@@H]1NC(=O)[C@@H]2CCCN2C(=O)[C@H](Cc2c[nH]c3ccccc23)N(C)C(=O)[C@H](CCCNC(=N)N)NC(=O)[C@@H](Cc2ccccc2)NC(=O)[C@H](Cc2cnc[nH]2)NC(=O)[C@H]([C@@H](C)O)NC(=O)[C@@H]2CSSC[C@H](NC1=O)C(=O)N[C@@H](Cc1ccccc1)C(=O)N1CCC[C@H]1C(=O)N[C@@H](CC(=O)O)C(=O)NCC(=O)N[C@@H](CCCNC(=N)N)C(=O)N2 (cyclo(CFPDGRCTH[dF]R[NMeW]PI); disulfide 1-7)	100%	100%	100%	100%	100%	100%	100%	Soluble	–	100%	–
CC[C@H](C)[C@@H]1NC(=O)[C@@H]2CCCN2C(=O)[C@@H]2CCCN2C(=O)[C@H]([C@@H](C)CC)NC(=O)[C@H](CO)NC(=O)[C@H](C)NC(=O)[C@H]([C@H](C)O)NC(=O)[C@@H]2CSSC[C@H](NC1=O)C(=O)N[C@@H](Cc1cnc[nH]1)C(=O)N[C@@H](Cc1ccccc1)C(=O)N[C@@H](CCCNC(=N)N)C(=O)N[C@@H](Cc1c[nH]c3ccccc13)C(=O)N[C@@H](CCCNC(=N)N)C(=O)N2	100%	100%	100%	100%	100%	100%	100%	Soluble	–	100%	EC50 (Melanocortin receptor 4 [1]): 3.09 µM; EC50 (Melanocortin receptor 4 [2]): > 100 µM; EC50 (Melanocortin receptor 3 [3]): 2.14 µM; Ki [4]: 0.363 µM; EC50 [5]: 0.0417 µM; Ki (Melanocortin receptor 4 [6]): 25.1 µM; IC50 (Melanocortin receptor 5): 4.07 µM; Ki (Melanocortin receptor 3 [7]): 23.4 µM

The next lines start with results.

Activity (Melanocortin receptor 4 [1])	Activity (Melanocortin receptor 3 [3])	inhibition [4]	Activity [5]	inhibition (Melanocortin receptor 4 [6])	inhibition (Melanocortin receptor 5)	inhibition (Melanocortin receptor 3 [7])	solubility [8]	SMILES	inhibition (Bos taurus)	Activity (Melanocortin receptor 4 [2])	also measured
100%	100%	100%	100%	100%	100%	100%	Soluble	CC[C@H](C)[C@@H]1NC(=O)[C@@H]2CCCN2C(=O)[C@H](Cc2c[nH]c3ccccc23)NC(=O)[C@H](CCCNC(=N)N)N(C)C(=O)[C@@H](Cc2ccccc2)NC(=O)[C@H](Cc2cnc[nH]2)N(C)C(=O)[C@H]([C@@H](C)O)NC(=O)[C@@H]2CSSC[C@H](NC1=O)C(=O)N[C@@H](Cc1ccccc1)C(=O)N1CCC[C@H]1C(=O)N[C@@H](CC(=O)O)C(=O)NCC(=O)N[C@@H](CCCNC(=N)N)C(=O)N2	–	100%	–
100%	–	100%	100%	100%	100%	–	Soluble	CC[C@H](C)[C@@H]1NC(=O)[C@@H]2CCCN2C(=O)[C@H](Cc2c[nH]c3ccccc23)N(C)C(=O)[C@H](CCCNC(=N)N)N(C)C(=O)[C@@H](Cc2ccccc2)NC(=O)[C@H](Cc2cnc[nH]2)N(C)C(=O)[C@H]([C@@H](C)O)NC(=O)[C@@H]2CSSC[C@H](NC1=O)C(=O)N[C@@H](Cc1ccccc1)C(=O)N1CCC[C@H]1C(=O)N[C@@H](CC(=O)O)C(=O)NCC(=O)N[C@@H](CCCNC(=N)N)C(=O)N2	–	–	inhibition (Melanocortin receptor 3 [9]): inactive; Activity (Melanocortin receptor 3 [10]): inactive; Activity (Melanocortin receptor 4 [11]): inactive
100%	100%	100%	100%	100%	100%	100%	Soluble	CC[C@H](C)[C@@H]1NC(=O)[C@@H]2CCCN2C(=O)[C@H](Cc2c[nH]c3ccccc23)N(C)C(=O)[C@H](CCCNC(=N)N)NC(=O)[C@@H](Cc2ccccc2)NC(=O)[C@H](Cc2cnc[nH]2)N(C)C(=O)[C@H]([C@@H](C)O)NC(=O)[C@@H]2CSSC[C@H](NC1=O)C(=O)N[C@@H](Cc1ccccc1)C(=O)N1CCC[C@H]1C(=O)N[C@@H](CC(=O)O)C(=O)NCC(=O)N[C@@H](CCCNC(=N)N)C(=O)N2	–	–	Activity (Melanocortin receptor 4 [11]): inactive
